{
  "source": "ChEMBL document CHEMBL4689842",
  "about": "“EUbOPEN Chemogenomics Library wave 1” (2021)",
  "tested_on": "Fibroblast",
  "assay": "Multiplex assay against human fibroblast",
  "format": "toxicity, cell-based",
  "method_in_brief": "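Values for tubulin, mitochondrial-mass and membrane-permeability phenotypes are per cents of cells with healthy nuclei. These cells were identified by CellPathfinder machine-learning gating of live cells that had been stained at seeding with Hoechst33342, BioTracker Green Microtubule Cytoskeleton Dye, MitoTracker Red and Annexin V Alexa Fluor 680 and imaged on a CQ1 microscope at 37°C and 5% CO2 after compound addition. The gating first set Hoechst high-intensity objects apart from normal cells, then split normal cells into healthy, pyknosed or fragmented nuclei, and pyknosed cells into mitotic or apoptotic.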",
  "key": {"[1]": {"details": "12 h, 0 µM, compound concentration 0 uM, replicate 1"}, "[2]": {"details": "12 h, 0 µM, compound concentration 0 uM, replicate 2"}, "[3]": {"details": "12 h, 1 µM, compound concentration 1 uM, replicate 1"}, "[4]": {"details": "12 h, 1 µM, compound concentration 1 uM, replicate 2"}, "[5]": {"details": "24 h, 0 µM, compound concentration 0 uM, replicate 1"}, "[6]": {"details": "24 h, 0 µM, compound concentration 0 uM, replicate 2"}, "[7]": {"details": "24 h, 1 µM, compound concentration 1 uM, replicate 1"}, "[8]": {"details": "24 h, 1 µM, compound concentration 1 uM, replicate 2"}},
  "data": [
    {"smiles": "CCNc1cc(N[C@H]2CC[C@H](O)CC2)nc(Nc2ccc3c(ccn3Cc3ccccc3)c2)n1", "values": [
      {"measurement": "Population Apoptotic (%)", "setting": "[1]", "result": 55, "unit": "%"},
      {"measurement": "Population Fragmented Nuclei (%)", "setting": "[1]", "result": 24, "unit": "%"},
      {"measurement": "Population Healthy Nuclei (%)", "setting": "[1]", "result": 52, "unit": "%"},
      {"measurement": "Population Hoechst High Intensity Objects (%)", "setting": "[1]", "result": 26, "unit": "%"},
      {"measurement": "Population Membrane Permeable-Phenotype (%)", "setting": "[1]", "result": 0, "unit": "%"},
      {"measurement": "Population Mitotic Cells (%)", "setting": "[1]", "result": 44, "unit": "%"},
      {"measurement": "Population Normal (%)", "setting": "[1]", "result": 73, "unit": "%"},
      {"measurement": "Population Pyknosed Nuclei (%)", "setting": "[1]", "result": 22, "unit": "%"},
      {"measurement": "Population Tubulin-Different-Phenotype (%)", "setting": "[1]", "result": 38, "unit": "%"},
      {"measurement": "Total Cell Count", "setting": "[1]", "result": 280},
      {"measurement": "Population Apoptotic (%)", "setting": "[2]", "result": 60, "unit": "%"},
      {"measurement": "Population Fragmented Nuclei (%)", "setting": "[2]", "result": 40, "unit": "%"},
      {"measurement": "Population Healthy Nuclei (%)", "setting": "[2]", "result": 48, "unit": "%"},
      {"measurement": "Population Hoechst High Intensity Objects (%)", "setting": "[2]", "result": 47, "unit": "%"},
      {"measurement": "Population Membrane Permeable-Phenotype (%)", "setting": "[2]", "result": 4, "unit": "%"},
      {"measurement": "Population Mitochondria Different-Phenotype (%)", "setting": "[2]", "result": 41, "unit": "%"},
      {"measurement": "Population Mitotic Cells (%)", "setting": "[2]", "result": 40, "unit": "%"},
      {"measurement": "Population Normal (%)", "setting": "[2]", "result": 52, "unit": "%"},
      {"measurement": "Population Pyknosed Nuclei (%)", "setting": "[2]", "result": 10, "unit": "%"},
      {"measurement": "Population Tubulin-Different-Phenotype (%)", "setting": "[2]", "result": 41, "unit": "%"},
      {"measurement": "Total Cell Count", "setting": "[2]", "result": 94},
      {"measurement": "Population Apoptotic (%)", "setting": "[3]", "result": 76, "unit": "%"},
      {"measurement": "Population Fragmented Nuclei (%)", "setting": "[3]", "result": 45, "unit": "%"},
      {"measurement": "Population Healthy Nuclei (%)", "setting": "[3]", "result": 47, "unit": "%"},
      {"measurement": "Population Hoechst High Intensity Objects (%)", "setting": "[3]", "result": 20, "unit": "%"},
      {"measurement": "Population Membrane Permeable-Phenotype (%)", "setting": "[3]", "result": 2, "unit": "%"},
      {"measurement": "Population Mitochondria Different-Phenotype (%)", "setting": "[3]", "result": 11, "unit": "%"},
      {"measurement": "Population Mitotic Cells (%)", "setting": "[3]", "result": 23, "unit": "%"},
      {"measurement": "Population Normal (%)", "setting": "[3]", "result": 79, "unit": "%"},
      {"measurement": "Population Pyknosed Nuclei (%)", "setting": "[3]", "result": 7, "unit": "%"},
      {"measurement": "Population Tubulin-Different-Phenotype (%)", "setting": "[3]", "result": 12, "unit": "%"},
      {"measurement": "Total Cell Count", "setting": "[3]", "result": 286},
      {"measurement": "Population Apoptotic (%)", "setting": "[4]", "result": 66, "unit": "%"},
      {"measurement": "Population Fragmented Nuclei (%)", "setting": "[4]", "result": 67, "unit": "%"},
      {"measurement": "Population Healthy Nuclei (%)", "setting": "[4]", "result": 29, "unit": "%"},
      {"measurement": "Population Hoechst High Intensity Objects (%)", "setting": "[4]", "result": 50, "unit": "%"},
      {"measurement": "Population Membrane Permeable-Phenotype (%)", "setting": "[4]", "result": 8, "unit": "%"},
      {"measurement": "Population Mitochondria Different-Phenotype (%)", "setting": "[4]", "result": 17, "unit": "%"},
      {"measurement": "Population Mitotic Cells (%)", "setting": "[4]", "result": 33, "unit": "%"},
      {"measurement": "Population Normal (%)", "setting": "[4]", "result": 49, "unit": "%"},
      {"measurement": "Population Pyknosed Nuclei (%)", "setting": "[4]", "result": 3, "unit": "%"},
      {"measurement": "Population Tubulin-Different-Phenotype (%)", "setting": "[4]", "result": 34, "unit": "%"},
      {"measurement": "Total Cell Count", "setting": "[4]", "result": 160},
      {"measurement": "Population Apoptotic (%)", "setting": "[5]", "result": 71, "unit": "%"},
      {"measurement": "Population Fragmented Nuclei (%)", "setting": "[5]", "result": 21, "unit": "%"},
      {"measurement": "Population Healthy Nuclei (%)", "setting": "[5]", "result": 45, "unit": "%"},
      {"measurement": "Population Hoechst High Intensity Objects (%)", "setting": "[5]", "result": 38, "unit": "%"},
      {"measurement": "Population Mitochondria Different-Phenotype (%)", "setting": "[5]", "result": 65, "unit": "%"},
      {"measurement": "Population Mitotic Cells (%)", "setting": "[5]", "result": 28, "unit": "%"},
      {"measurement": "Population Normal (%)", "setting": "[5]", "result": 61, "unit": "%"},
      {"measurement": "Population Pyknosed Nuclei (%)", "setting": "[5]", "result": 32, "unit": "%"},
      {"measurement": "Population Tubulin-Different-Phenotype (%)", "setting": "[5]", "result": 50, "unit": "%"},
      {"measurement": "Total Cell Count", "setting": "[5]", "result": 257},
      {"measurement": "Population Apoptotic (%)", "setting": "[6]", "result": 90, "unit": "%"},
      {"measurement": "Population Fragmented Nuclei (%)", "setting": "[6]", "result": 60, "unit": "%"},
      {"measurement": "Population Healthy Nuclei (%)", "setting": "[6]", "result": 21, "unit": "%"},
      {"measurement": "Population Hoechst High Intensity Objects (%)", "setting": "[6]", "result": 40, "unit": "%"},
      {"measurement": "Population Membrane Permeable-Phenotype (%)", "setting": "[6]", "result": 0, "unit": "%"},
      {"measurement": "Population Mitochondria Different-Phenotype (%)", "setting": "[6]", "result": 83, "unit": "%"},
      {"measurement": "Population Mitotic Cells (%)", "setting": "[6]", "result": 10, "unit": "%"},
      {"measurement": "Population Normal (%)", "setting": "[6]", "result": 59, "unit": "%"},
      {"measurement": "Population Pyknosed Nuclei (%)", "setting": "[6]", "result": 18, "unit": "%"},
      {"measurement": "Population Tubulin-Different-Phenotype (%)", "setting": "[6]", "result": 33, "unit": "%"},
      {"measurement": "Total Cell Count", "setting": "[6]", "result": 92},
      {"measurement": "Population Apoptotic (%)", "setting": "[7]", "result": 76, "unit": "%"},
      {"measurement": "Population Fragmented Nuclei (%)", "setting": "[7]", "result": 45, "unit": "%"},
      {"measurement": "Population Healthy Nuclei (%)", "setting": "[7]", "result": 44, "unit": "%"},
      {"measurement": "Population Hoechst High Intensity Objects (%)", "setting": "[7]", "result": 21, "unit": "%"},
      {"measurement": "Population Membrane Permeable-Phenotype (%)", "setting": "[7]", "result": 0, "unit": "%"},
      {"measurement": "Population Mitochondria Different-Phenotype (%)", "setting": "[7]", "result": 10, "unit": "%"},
      {"measurement": "Population Mitotic Cells (%)", "setting": "[7]", "result": 24, "unit": "%"},
      {"measurement": "Population Normal (%)", "setting": "[7]", "result": 78, "unit": "%"},
      {"measurement": "Population Pyknosed Nuclei (%)", "setting": "[7]", "result": 10, "unit": "%"},
      {"measurement": "Population Tubulin-Different-Phenotype (%)", "setting": "[7]", "result": 10, "unit": "%"},
      {"measurement": "Total Cell Count", "setting": "[7]", "result": 313},
      {"measurement": "Population Apoptotic (%)", "setting": "[8]", "result": 100, "unit": "%"},
      {"measurement": "Population Fragmented Nuclei (%)", "setting": "[8]", "result": 58, "unit": "%"},
      {"measurement": "Population Healthy Nuclei (%)", "setting": "[8]", "result": 40, "unit": "%"},
      {"measurement": "Population Hoechst High Intensity Objects (%)", "setting": "[8]", "result": 53, "unit": "%"},
      {"measurement": "Population Membrane Permeable-Phenotype (%)", "setting": "[8]", "result": 3, "unit": "%"},
      {"measurement": "Population Mitochondria Different-Phenotype (%)", "setting": "[8]", "result": 50, "unit": "%"},
      {"measurement": "Population Mitotic Cells (%)", "setting": "[8]", "result": 0, "unit": "%"},
      {"measurement": "Population Normal (%)", "setting": "[8]", "result": 46, "unit": "%"},
      {"measurement": "Population Pyknosed Nuclei (%)", "setting": "[8]", "result": 1, "unit": "%"},
      {"measurement": "Population Tubulin-Different-Phenotype (%)", "setting": "[8]", "result": 53, "unit": "%"},
      {"measurement": "Total Cell Count", "setting": "[8]", "result": 152}
    ]}
  ]
}
